In paper PMC3566476 (Neuropharmacology, 2010):
Like-named read-outs stand apart in the source and are kept apart here.

Key:
[1] = biological target: native GABAA receptors in membranes derived from spinal cord; experiment: [3H]flumazenil competition binding, spinal cord membranes; conditions: mouse spinal cord membranes, 1.2 nM [3H]flumazenil, mean ± SD of 3
In short: (§1)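 Brain or spinal cord from male C57BL/6 mice (25–30 g) was homogenized in 10 mM Tris pH 7.4, 150 mM NaCl with protease inhibitors. Spins at 1000 g then 20,000 g (4°C); the pellet was washed in 10 mM Tris-HCl pH 7.4, 100 mM KCl. About 50 μg protein was incubated with increasing test compound and 1.2 nM [3H]flumazenil, 90 min on ice, then filtered. Nonspecific binding: 10 μM clonazepam. Scintillation counting; 3 independent runs.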

[2] = biological target: native GABAA receptors in membranes prepared from brain; experiment: [3H]flumazenil competition binding, brain membranes; conditions: mouse brain membranes, 1.2 nM [3H]flumazenil, mean ± SD of 3
In short: as §1

α1β3γ2 GABAA receptor = experiment: [3H]flumazenil competition binding, L cells α1β3γ2; conditions: L cells α1β3γ2, [3H]flumazenil
In short: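 L(-tk) cells stably expressing α1β3γ2 were grown in DMEM/10% FBS and induced with 1 μM dexamethasone (final), then harvested 3–4 days later. Cells were sonicated in 10 mM Tris-HCl pH 7.4, 100 mM KCl with protease inhibitors; the 100,000 g pellet was used. About 200 μg protein was incubated with increasing test compound and 1.2 nM [3H]flumazenil for 90 min on ice, then filtered. Nonspecific binding: 10 μM clonazepam. 4–5 independent runs.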

α2β3γ2 GABAA receptor = α2β3γ2 GABAA receptor (Homo sapiens, UniProt P18507+P47869); experiment: [3H]flumazenil competition binding, L cells α2β3γ2; conditions: recombinant receptors, α2 versus α1
[3] = Pharmacokinetics of HZ166 in the brain; format: in vivo, mouse; conditions: 48 mg / kg i.p.
[4] = test system: chronic constriction injury (CCI) of the sciatic nerve; experiment: CCI neuropathic pain model, mechanical sensitization; format: in vivo, mouse
[5] = test system: chronic constriction injury (CCI) of the sciatic nerve; experiment: CCI neuropathic pain model, heat hyperalgesia; format: in vivo, mouse
In short: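 Male mice (7–12 weeks) had left sciatic nerve CCI under 2% isoflurane, with three loose chromic gut ligatures. On day 7, test compound 16 mg/kg or vehicle was given i.p. Radiant-heat paw withdrawal latency (plantar test) was taken for 3 h, with 4–5 readings averaged per time point and ipsi/contralateral paws tested alternately. AUC used the pre-drug baseline subtracted. n = 6/group; unpaired t-test.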

[6] = test system: zymosan A induced inflammatory hyperalgesia; experiment: Zymosan A model of inflammatory pain, mechanical sensitization; format: in vivo, mouse; conditions: 48 hours after zymosan A, 16 mg / kg i.p., 3 hours, n = 6
In short: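 Zymosan A (0.06 mg in 20 μl 0.9% NaCl) was injected s.c. into the left plantar hindpaw of male mice. After 48 h, test compound 16 mg/kg or vehicle was given i.p. Dynamic von Frey withdrawal thresholds were monitored for 3 h (4–5 readings averaged). AUC used the day-2 pre-drug baseline subtracted. n = 6/group; unpaired t-test.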

locomotor activity = experiment: Locomotor activity; format: in vivo, mouse
In short: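 Male mice (7–12 weeks) were tested in the light phase. Sixty min after i.p. test compound (16, 48, 100, 160 mg/kg) or vehicle, each mouse was placed in a 20-cm circular enclosure with 4 photocells. Total photocell interruptions were counted over 1 h. n = 10/group; one-way ANOVA with Scheffe post hoc test.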

[7] = test system: chronic constriction injury (CCI) of the sciatic nerve; experiment: Tolerance development in the CCI model; format: in vivo, mouse; conditions: 16 mg / kg i.p. once daily for 9 days, CCI mice, versus chronic vehicle
In short: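 Starting day 7 after left sciatic CCI, mice got test compound 16 mg/kg or vehicle i.p. once daily for 9 days. On day 10, each group was split to receive acute vehicle or 16 mg/kg i.p. Dynamic von Frey thresholds were followed for 3 h (4–5 readings averaged). %MPE was taken after 3, 5 and 10 days of treatment. n = 6/group.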

motor coordination = conditions: mouse, in vivo, ip
sedation [8] = conditions: at anxiolytic doses; ref Fischer et al., 2010; cited from earlier work
[9] = test system: rat neuropathic pain model; conditions: ref Knabl et al., 2008, cited from earlier work; for Analgesic effect during repeated administration (tolerance): once per day for nine days
sedation [10] = conditions: clinical development stopped; ref Atack et al., 2010; cited from earlier work
[11] = CCI mice day 7, i.p., mechanical sensitization, Hill fit
[12] = i.p., 60 min recording starting 60 min after injection

C#Cc1ccc2c(c1)C(c1ccccn1)=NCc1c(C(=O)OCC)ncn1-2 [HZ166]
Ki [1]: 189 ± 10 nM
Ki [2]: 282 ± 6 nM
Affinity to α2-GABAA receptors higher than that to α1-GABAA receptors (α2β3γ2 GABAA receptor): about 40%
tmax in brain ([3]; CCI operated mice): ≤ 30 min
estimated α half-life (brain) ([3]; initial elimination phase): 23.4 min
estimated apparent terminal half-life (brain) ([3]; β-phase): 396 min
ED50 antihyperalgesia ([4]; CCI mice day 7, i.p., mechanical sensitization, %MPE at 1 h, Hill fit): 5.3 ± 1.8 mg/kg
Emax (maximum antihyperalgesic effect, %MPE) [4, 11]: 66 ± 5%
Time of maximum effect on ipsilateral PWT after injection ([4]; CCI mice, i.p.): about 1 h
Doses with statistically significant antihyperalgesic effects ([4]; CCI mice, i.p., %MPE at 1 h): ≥ 5 mg/kg
PWTs of the contralateral paw ([4]; CCI mice, i.p., uninjured paw): not affected
AUC of PWL, injured paw ([5]; CCI mice day 7, 16 mg / kg i.p., 3 hours, n = 6): 4.33 ± 1.95 s·h
AUC of mechanical PWT [6]: 1.55 ± 0.21 g·h
estimated ED50 sedation (locomotor activity; estimated from locomotor activity, Fig. 6): 97 mg/kg
Motor activity at 16 and 48 mg / kg (locomotor activity; [12]): did not significantly impair motor activity
Motor activity at 100 and 160 mg / kg (locomotor activity; [12]): Significant reduction of activity
Tolerance development (analgesic activity after chronic treatment) [7]: no loss of antihyperalgesic activity
Doses that did not interfere with rotarod performance (motor coordination): ≤ 160 mg/kg
Sedation in primates (sedation [8]): does not cause sedation

Cn1ncnc1COc1nn2c(-c3cc(F)ccc3F)nnc2cc1C(C)(C)C [L-838,417]
Analgesic effect during repeated administration (tolerance) [9]: did not decline
Antihyperalgesic activity in rat neuropathic pain model [9]: good antihyperalgesic activity

MRK409
Sedation in humans (sedation [10]): sedative effects in man

NCC1(CC(=O)O)CCCCC1 [gabapentin, reference compound]
Emax (maximum antihyperalgesic effect, %MPE) [4, 11]: 84 ± 1.4%
ED50 ([4]; Mus musculus, ip, read-out: ED50 antihyperalgesia): 6.2 ± 0.4 mg/kg
Doses with significant reduction in locomotor activity (locomotor activity; [12]): ≥ 30 mg/kg
Dose causing significant impairment of motor performance in the rotarod test (motor coordination; male): 90 mg/kg
Doses that did not interfere with rotarod performance (motor coordination; male): ≤ 30 mg/kg

CCOC(=O)c1ncn2c1CN(C)C(=O)c1cc(F)ccc1-2 [Flumazenil, flumazenil, reference compound]
Effect of flumazenil on the antihyperalgesic effect of HZ166 ([4]; flumazenil 10 mg / kg i.p., HZ166 16 mg / kg): almost completely reversed

CN1CC[C@]23c4c5ccc(O)c4O[C@H]2[C@@H](O)C=C[C@H]3[C@H]1C5 [morphine]
Analgesic effect during repeated administration (tolerance) [9]: complete tolerance developed
